Measurements as given in publication PMC2839030 (Chemical research in toxicology, 2010).
Read-outs that look alike come from different tables or passages of the source.

What was measured:
Format in all cases: biochemical
CYP1A1 = biological target: T1, CYP1A1 (Homo sapiens, UniProt P04798); assay: 7-Ethoxyresorufin O-deethylation; conditions: for Type of inhibition of P450 1A1: pre-incubation assays in the presence and absence of NADPH
T1 sequence (P04798 1-512): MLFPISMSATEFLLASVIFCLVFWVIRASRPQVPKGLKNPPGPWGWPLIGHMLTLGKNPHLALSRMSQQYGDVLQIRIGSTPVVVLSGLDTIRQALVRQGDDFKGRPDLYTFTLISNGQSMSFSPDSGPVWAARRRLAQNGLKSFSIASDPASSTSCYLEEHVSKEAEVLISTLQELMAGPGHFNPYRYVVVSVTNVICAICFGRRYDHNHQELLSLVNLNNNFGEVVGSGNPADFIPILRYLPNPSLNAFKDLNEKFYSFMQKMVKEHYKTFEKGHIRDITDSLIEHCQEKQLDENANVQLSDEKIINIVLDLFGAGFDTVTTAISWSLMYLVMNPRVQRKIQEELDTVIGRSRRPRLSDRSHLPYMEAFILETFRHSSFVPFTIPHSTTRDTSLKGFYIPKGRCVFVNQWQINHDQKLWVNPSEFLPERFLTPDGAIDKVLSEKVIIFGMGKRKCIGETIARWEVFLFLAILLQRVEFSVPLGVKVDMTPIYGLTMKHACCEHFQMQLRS
How it was run: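 Human CYP1A1 supersomes with P450 reductase in 0.1 M phosphate pH 7.6 plus MgCl2, ethoxyresorufin (1.0 mM DMSO stock) and test compound in DMSO at varied concentrations. NADPH-regenerating system starts reaction, 37°C. Product fluorescence ex 530/em 585 nm. Quadratic fit of progress curves, b term as rate. IC50 from Dixon plot x-intercept. Mechanism: 5-min 37°C pre-incubation ± NADPH before substrate.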

human CYP1A2 = biological target: T2, human CYP1A2 (Homo sapiens, UniProt P05177); assay: 7-Methoxyresorufin O-demethylation; conditions: for Type of inhibition of P450 1A2: pre-incubation assays in the presence and absence of NADPH
T2 sequence (P05177 2-516 limits assumed): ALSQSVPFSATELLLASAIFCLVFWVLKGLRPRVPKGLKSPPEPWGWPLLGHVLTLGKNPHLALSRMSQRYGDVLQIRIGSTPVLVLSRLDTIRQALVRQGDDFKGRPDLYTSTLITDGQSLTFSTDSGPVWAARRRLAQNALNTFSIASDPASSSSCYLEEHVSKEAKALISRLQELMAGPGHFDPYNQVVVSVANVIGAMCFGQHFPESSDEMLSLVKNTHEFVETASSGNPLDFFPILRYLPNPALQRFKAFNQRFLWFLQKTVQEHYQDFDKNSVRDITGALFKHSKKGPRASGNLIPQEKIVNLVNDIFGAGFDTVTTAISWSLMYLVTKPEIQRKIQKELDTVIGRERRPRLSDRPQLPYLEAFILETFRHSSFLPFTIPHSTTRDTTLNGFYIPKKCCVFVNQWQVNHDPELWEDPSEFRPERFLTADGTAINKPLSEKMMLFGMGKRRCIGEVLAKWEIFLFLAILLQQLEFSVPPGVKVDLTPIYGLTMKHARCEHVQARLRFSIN

rat CYP2B1 = biological target: T3, rat CYP2B1 (Rattus norvegicus, UniProt P00176); assay: 7-Pentoxyresorufin O-depentylation
T3 sequence (P00176 1-491): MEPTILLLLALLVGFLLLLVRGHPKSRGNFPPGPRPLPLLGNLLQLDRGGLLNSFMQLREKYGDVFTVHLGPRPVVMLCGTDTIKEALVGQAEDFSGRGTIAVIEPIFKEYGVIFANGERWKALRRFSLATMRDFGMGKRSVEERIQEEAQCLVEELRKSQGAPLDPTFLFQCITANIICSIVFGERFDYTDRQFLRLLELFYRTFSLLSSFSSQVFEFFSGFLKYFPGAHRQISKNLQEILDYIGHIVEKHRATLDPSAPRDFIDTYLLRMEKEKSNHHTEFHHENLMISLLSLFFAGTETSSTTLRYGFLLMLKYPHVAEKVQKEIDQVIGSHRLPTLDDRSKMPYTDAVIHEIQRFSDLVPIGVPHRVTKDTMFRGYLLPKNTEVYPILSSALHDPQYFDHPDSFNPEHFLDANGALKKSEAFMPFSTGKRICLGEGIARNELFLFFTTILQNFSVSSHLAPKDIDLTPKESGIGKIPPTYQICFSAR
How it was run: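 Rat CYP2B1 supersomes (with P450 reductase and cytochrome b5) in 0.1 M potassium phosphate pH 7.6 with MgCl2, pentoxyresorufin (1.0 mM stock in DMSO) and test compound in DMSO at several concentrations, with a DMSO-only control. Reaction started with NADPH-regenerating system at 37°C; resorufin fluorescence read over time (ex 530/em 585 nm). Rates from second-order curve fits; IC50 from Dixon plot x-intercept.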

human CYP2A6 = biological target: T4, human CYP2A6 (Homo sapiens, UniProt P11509); assay: Coumarin 7-hydroxylation assay in supersomes
T4 sequence (P11509 1-494): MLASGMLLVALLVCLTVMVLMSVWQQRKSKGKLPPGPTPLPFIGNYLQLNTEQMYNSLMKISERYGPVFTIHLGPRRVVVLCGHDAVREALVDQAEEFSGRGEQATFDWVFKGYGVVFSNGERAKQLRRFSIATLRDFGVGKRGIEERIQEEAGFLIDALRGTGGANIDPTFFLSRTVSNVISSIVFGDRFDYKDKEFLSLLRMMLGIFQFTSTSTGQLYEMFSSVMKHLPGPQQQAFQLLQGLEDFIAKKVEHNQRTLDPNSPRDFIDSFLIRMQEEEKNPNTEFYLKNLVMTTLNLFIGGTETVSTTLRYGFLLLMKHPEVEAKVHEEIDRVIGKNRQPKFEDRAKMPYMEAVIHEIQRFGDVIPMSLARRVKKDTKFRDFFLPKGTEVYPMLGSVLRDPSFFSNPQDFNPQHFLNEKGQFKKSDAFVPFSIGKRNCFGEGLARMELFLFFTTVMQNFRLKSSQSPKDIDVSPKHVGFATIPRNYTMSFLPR

Question: With `CCC#Cc1ccc2ccc3cccc4ccc1c2c34` [Compound 1-EEP, 1-(1-butynyl)pyrene] as the compound, how does the IC50 (CYP1A1) read?
Answer: Its IC50 is 720 nM.

Question: What about the “Type of inhibition of P450 1A1” value (CYP1A1) of the same compound?
Answer: The value was “mechanism-based inhibitors”.

Question: What about the IC50 (human CYP1A2) of the same compound?
Answer: Its IC50 is 430 nM.

Question: What about the “Type of inhibition of P450 1A2” value (human CYP1A2) of the same compound?
Answer: Its value is “mechanism-based inhibitors”.

Question: And the IC50 (rat CYP2B1)?
Answer: The IC50 was > 10000 nM.

Question: What about the IC50 (human CYP2A6) of the same compound?
Answer: Its IC50 is > 10000 nM.

Question: How did the IC50 (CYP1A1) turn out when `C#Cc1ccc2ccc3cccc4ccc1c2c34` [Compound 1-EP, 1-ethynylpyrene] was run?
Answer: Its IC50 is 180 nM.

Question: And the “Type of inhibition of P450 1A1” value (CYP1A1)?
Answer: Its value is “mechanism-based inhibitors”.

Question: What about the IC50 (human CYP1A2) of the same compound?
Answer: The IC50 was 320 nM.

Question: And the “Type of inhibition of P450 1A2” value (human CYP1A2)?
Answer: The value was “mechanism-based inhibitors”.

Question: And the IC50 (rat CYP2B1)?
Answer: Its IC50 is 40 nM.

Question: And the IC50 (human CYP2A6)?
Answer: The IC50 was > 10000 nM.

Question: Which IC50 (CYP1A1) does the source give for `CC#Cc1ccc2ccc3cccc4ccc1c2c34` [Compound 1-MEP, 1-(1-propynyl)pyrene] here?
Answer: The IC50 was 20 nM.

Question: And the “Type of inhibition of P450 1A1” value (CYP1A1)?
Answer: Its value is “mechanism-based inhibitors”.

Question: What about the IC50 (human CYP1A2) of the same compound?
Answer: Its IC50 is 60 nM.

Question: And the “Type of inhibition of P450 1A2” value (human CYP1A2)?
Answer: The value was “mechanism-based inhibitors”.

Question: What about the IC50 (rat CYP2B1) of the same compound?
Answer: The IC50 was 830 nM.

Question: And the IC50 (human CYP2A6)?
Answer: Its IC50 is > 10000 nM.

Question: How did the IC50 (CYP1A1) turn out when `C#Cc1ccc2c(ccc3ccccc32)c1` [Compound 2-Ephen, 2-ethynylphenanthrene] was run?
Answer: Its IC50 is 610 nM.

Question: What about the “Type of inhibition of P450 1A1” value (CYP1A1) of the same compound?
Answer: The value was “mechanism-based inhibitors”.

Question: What about the IC50 (human CYP1A2) of the same compound?
Answer: The IC50 was 340 nM.

Question: What about the “Type of inhibition of P450 1A2” value (human CYP1A2) of the same compound?
Answer: The value was “mechanism-based inhibitors”.

Question: And the IC50 (rat CYP2B1)?
Answer: The IC50 was 170 nM.

Question: And the IC50 (human CYP2A6)?
Answer: The IC50 was > 10000 nM.

Question: Which results are given for `CC#Cc1ccc2c(ccc3ccccc32)c1` [Compound 2-MEPhen, 2-(1-propynyl)phenanthrene]?
Answer: IC50 (CYP1A1): 160 nM; Type of inhibition of P450 1A1 (CYP1A1): mechanism-based inhibitors; IC50 (human CYP1A2): 600 nM; Type of inhibition of P450 1A2 (human CYP1A2): mechanism-based inhibitors; IC50 (rat CYP2B1): > 10000 nM; IC50 (human CYP2A6): > 10000 nM

Question: What does the source list for `C#Cc1ccc2ccc3ccccc3c2c1` [Compound 3-Ephen, 3-ethynylphenanthrene]?
Answer: IC50 (CYP1A1): 1030 nM; Type of inhibition of P450 1A1 (CYP1A1): mechanism-based inhibitors; IC50 (human CYP1A2): 280 nM; Type of inhibition of P450 1A2 (human CYP1A2): mechanism-based inhibitors; IC50 (rat CYP2B1): 480 nM; IC50 (human CYP2A6): > 10000 nM

Question: Which IC50 (CYP1A1) does the source give for `CC#Cc1cc2cccc3ccc4cccc1c4c32` [Compound 4-MEP, 4-(1-propynyl)pyrene] here?
Answer: The IC50 was 370 nM.

Question: And the “Type of inhibition of P450 1A1” value (CYP1A1)?
Answer: Its value is “mechanism-based inhibitors”.

Question: And the IC50 (rat CYP2B1)?
Answer: Its IC50 is 2260 nM.

Question: And the IC50 (human CYP2A6)?
Answer: The IC50 was > 10000 nM.

Question: What does the source list for `C#Cc1cc2ccccc2c2ccccc12` [Compound 9-Ephen, 9-ethynylphenanthrene]?
Answer: IC50 (CYP1A1): 620 nM; Type of inhibition of P450 1A1 (CYP1A1): mechanism-based inhibitors; Type of inhibition of P450 1A2 (human CYP1A2): mechanism-based inhibitors; IC50 (rat CYP2B1): 70 nM; IC50 (human CYP2A6): > 10000 nM

Question: With `CC#Cc1cc2ccccc2c2ccccc12` [Compound 9-MEPhen, 9-(1-propynyl)phenanthrene] as the compound, how does the IC50 (CYP1A1) read?
Answer: Its IC50 is 2630 nM.

Question: What about the IC50 (CYP1A1; human, pH 7.6, probe 7-ethoxyresorufin) of the same compound?
Answer: Its IC50 is 2260 nM.

Question: What about the “Type of inhibition of P450 1A1” value (CYP1A1) of the same compound?
Answer: Its value is “mechanism-based inhibitors”.

Question: What about the “Type of inhibition of P450 1A2” value (human CYP1A2) of the same compound?
Answer: Its value is “mechanism-based inhibitors”.

Question: And the IC50 (rat CYP2B1)?
Answer: The IC50 was > 10000 nM.

Question: And the IC50 (human CYP2A6)?
Answer: The IC50 was > 10000 nM.
